Laboratory results taken from ChEMBL document CHEMBL1144800, “Synthesis and antimicrobial properties of monensin A esters” (2008).
≈ marks a conversion by molar mass, not a printed value. Calls of active or inactive are those of the source. The calls are words filed in the database; no cut-off is given here.

How the values were obtained:
Staphylococcus aureus [1] = assay: Antibacterial activity against Staphylococcus aureus NCTC 4163 after 18 hrs by serial agar dilution method; type: functional; conditions: NCTC 4163, 18 h
Summary of the method: (§1)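 MIC by twofold serial agar dilution in Mueller–Hinton II agar per CLSI, run only for compounds that gave an inhibition zone in disc assay. Compounds dissolved in DMSO, tested at 3.125–400 µg/ml in agar. Final inoculum 10^4 CFU/ml. […] DMSO control included.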

Staphylococcus aureus [2] = assay: Antibacterial activity against Staphylococcus aureus ATCC 29213 at 400 ug/disc after 18 hrs by disc diffusion assay; type: functional; conditions: ATCC 29213, 18 h, read-out: IZ
Summary of the method: (§2)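 Disc diffusion on Mueller–Hinton II agar per CLSI guidelines. Compound in ethanol applied to 9 mm filter paper discs at 400 µg per disc, then dried and placed on the agar surface. Growth inhibition zone diameter read after 18 h at 35 °C.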

Candida albicans [3] = assay: Antifungal activity against Candida albicans ATCC 10231 at 400 ug/disc after 24 hrs by disc diffusion assay; type: functional; conditions: ATCC 10231, 24 h, read-out: IZ
Summary of the method: (§3)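 Disc diffusion on RPMI agar with 2% glucose per CLSI guidelines. Discs 9 mm filter paper, loaded from ethanol solution with 400 µg compound, dried before placing on the agar. Inhibition zone diameter read after incubation at 35 °C. Fluconazole control at 25 µg per disc.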

Candida albicans [4] = assay: Antifungal activity against Candida albicans ATCC 10231 after 24 hrs by serial agar dilution method; type: functional; conditions: ATCC 10231, 24 h
Summary of the method: (§4)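 Yeast MIC by twofold serial agar dilution on RPMI agar with 2% glucose (CLSI), run only for compounds that gave an inhibition zone in disc assay. Compounds in DMSO, 3.125–400 µg/ml in agar. Final inoculum 10^4 CFU/ml. […] Fluconazole and DMSO controls included.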

Micrococcus luteus [5] = assay: Antibacterial activity against Micrococcus luteus ATCC 10240 at 400 ug/disc after 18 hrs by disc diffusion assay; type: functional; conditions: ATCC 10240, 18 h, read-out: IZ; summary of the method: as §2
Candida parapsilosis [6] = assay: Antifungal activity against Candida parapsilosis ATCC 22019 after 24 hrs by serial agar dilution method; type: functional; conditions: Lodderomyces parapsilosis, ATCC 22019, 24 h
Summary of the method: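 Twofold serial agar dilution per CLSI on RPMI agar with 2% glucose. Agents were dissolved in DMSO and tested at 3.125–400 µg/ml in the solid medium, with a DMSO control. Final inoculum was 10^4 CFU/mL.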

Staphylococcus aureus [7] = assay: Antibacterial activity against Staphylococcus aureus ATCC 25923 after 18 hrs by serial agar dilution method; type: functional; conditions: ATCC 25923, 18 h; summary of the method: as §1
Bacillus cereus [8] = assay: Antibacterial activity against Bacillus cereus ATCC 11778 after 18 hrs by serial agar dilution method; type: functional; conditions: ATCC 11778, 18 h; summary of the method: as §1
Pseudomonas aeruginosa [9] = assay: Antibacterial activity against Pseudomonas aeruginosa ATCC 15442 at 400 ug/disc after 18 hrs by disc diffusion assay; type: functional, organism-based; summary of the method: as §2
Pseudomonas aeruginosa [10] = assay: Antibacterial activity against Pseudomonas aeruginosa NCTC 6749 at 400 ug/disc after 18 hrs by disc diffusion assay; type: functional, organism-based; summary of the method: as §2
Enterococcus hirae [11] = assay: Antibacterial activity against Enterococcus hirae ATCC 10541 at 400 ug/disc after 18 hrs by disc diffusion assay; type: functional; conditions: ATCC 10541, 18 h, read-out: IZ; summary of the method: as §2
Staphylococcus aureus [12] = assay: Antibacterial activity against Staphylococcus aureus ATCC 25923 at 400 ug/disc after 18 hrs by disc diffusion assay; type: functional; conditions: ATCC 25923, 18 h, read-out: IZ; summary of the method: as §2
Candida parapsilosis [13] = assay: Antifungal activity against Candida parapsilosis ATCC 22019 at 400 ug/disc after 24 hrs by disc diffusion assay; type: functional; conditions: Lodderomyces parapsilosis, ATCC 22019, 24 h; read-out: IZ; summary of the method: as §3
Escherichia coli [14] = assay: Antibacterial activity against Escherichia coli ATCC 10538 at 400 ug/disc after 18 hrs by disc diffusion assay; type: functional, organism-based; summary of the method: as §2
Bacillus subtilis [15] = assay: Antibacterial activity against Bacillus subtilis ATCC 6633 after 18 hrs by serial agar dilution method; type: functional; conditions: ATCC 6633, 18 h; summary of the method: as §1
Micrococcus luteus [16] = assay: Antibacterial activity against Micrococcus luteus ATCC 10240 after 18 hrs by serial agar dilution method; type: functional; conditions: ATCC 10240, 18 h; summary of the method: as §1
Staphylococcus aureus [17] = assay: Antibacterial activity against Staphylococcus aureus NCTC 4163 at 400 ug/disc after 18 hrs by disc diffusion assay; type: functional; conditions: NCTC 4163, 18 h, read-out: IZ; summary of the method: as §2
Bacillus subtilis [18] = assay: Antibacterial activity against Bacillus subtilis ATCC 6633 at 400 ug/disc after 18 hrs by disc diffusion assay; type: functional; conditions: ATCC 6633, 18 h, read-out: IZ; summary of the method: as §2
Bacillus cereus [19] = assay: Antibacterial activity against Bacillus cereus ATCC 11778 at 400 ug/disc after 18 hrs by disc diffusion assay; type: functional; conditions: ATCC 11778, 18 h, read-out: IZ; summary of the method: as §2
Staphylococcus aureus [20] = assay: Antibacterial activity against Staphylococcus aureus ATCC 6538 at 400 ug/disc after 18 hrs by disc diffusion assay; type: functional; conditions: ATCC 6538, 18 h, read-out: IZ; summary of the method: as §2
Staphylococcus aureus [21] = assay: Antibacterial activity against Staphylococcus aureus ATCC 6538 after 18 hrs by serial agar dilution method; type: functional; conditions: ATCC 6538, 18 h; summary of the method: as §1
Pseudomonas aeruginosa [22] = assay: Antibacterial activity against Pseudomonas aeruginosa ATCC 27853 at 400 ug/disc after 18 hrs by disc diffusion assay; type: functional, organism-based; summary of the method: as §2
Proteus vulgaris = assay: Antibacterial activity against Proteus vulgaris NCTC 4635 at 400 ug/disc after 18 hrs by disc diffusion assay; type: functional, organism-based; summary of the method: as §2
Escherichia coli [23] = assay: Antibacterial activity against Escherichia coli NCTC 8196 at 400 ug/disc after 18 hrs by disc diffusion assay; type: functional, organism-based; summary of the method: as §2
Staphylococcus aureus [24] = assay: Antibacterial activity against Staphylococcus aureus ATCC 29213 after 18 hrs by serial agar dilution method; type: functional; conditions: ATCC 29213, 18 h; summary of the method: as §1
Candida albicans [25] = assay: Antifungal activity against Candida albicans ATCC 90028 after 24 hrs by serial agar dilution method; type: functional; conditions: ATCC 90028, 24 h; summary of the method: as §4
Enterococcus hirae [26] = assay: Antibacterial activity against Enterococcus hirae ATCC 10541 after 18 hrs by serial agar dilution method; type: functional; conditions: ATCC 10541, 18 h
Summary of the method: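 Twofold serial agar dilution MIC in Mueller–Hinton II agar (CLSI), run only for compounds that gave an inhibition zone in disc assay. DMSO solutions tested at 3.125–400 µg/ml in agar. Final inoculum 10^5 CFU/ml. Read after 18 h at 35 °C. DMSO control included.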

[27] = tested on: Staphylococcus epidermidis; assay: Antibacterial activity against Staphylococcus epidermidis ATCC 12228 after 18 hrs by serial agar dilution method; type: functional; conditions: ATCC 12228, 18 h; summary of the method: as §1
[28] = tested on: Staphylococcus epidermidis; assay: Antibacterial activity against Staphylococcus epidermidis ATCC 12228 at 400 ug/disc after 18 hrs by disc diffusion assay; type: functional; conditions: ATCC 12228, 18 h, read-out: IZ; summary of the method: as §2
Escherichia coli [29] = assay: Antibacterial activity against Escherichia coli ATCC 25922 at 400 ug/disc after 18 hrs by disc diffusion assay; type: functional, organism-based; summary of the method: as §2
Micrococcus luteus [30] = assay: Antibacterial activity against Micrococcus luteus ATCC 9341 after 18 hrs by serial agar dilution method; type: functional; conditions: ATCC 9341, 18 h; summary of the method: as §1
Candida albicans [31] = assay: Antifungal activity against Candida albicans ATCC 90028 at 400 ug/disc after 24 hrs by disc diffusion assay; type: functional; conditions: ATCC 90028, 24 h, read-out: IZ; summary of the method: as §3
Micrococcus luteus [32] = assay: Antibacterial activity against Micrococcus luteus ATCC 9341 at 400 ug/disc after 18 hrs by disc diffusion assay; type: functional; conditions: ATCC 9341, 18 h, read-out: IZ; summary of the method: as §2
[33] = tested on: Bordetella bronchiseptica; assay: Antibacterial activity against Bordetella bronchiseptica ATCC 4617 at 400 ug/disc after 18 hrs by disc diffusion assay; type: functional, organism-based; summary of the method: as §2
Candida albicans [34] = assay: Antifungal activity against Candida albicans ATCC 10231 at 25 ug/disc after 24 hrs by disc diffusion assay; type: functional; conditions: ATCC 10231, 24 h, read-out: IZ
Summary of the method: (§5)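 Disc diffusion per CLSI on RPMI agar with 2% glucose. Sterile 9 mm filter-paper discs were loaded at 25 µg per disc, dried, and placed on the agar surface. Plates were incubated at 35 °C, and the diameter of the growth-inhibition zone was read.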

Candida albicans [35] = assay: Antifungal activity against Candida albicans ATCC 90028 at 25 ug/disc after 24 hrs by disc diffusion assay; type: functional; conditions: ATCC 90028, 24 h, read-out: IZ; summary of the method: as §5
Candida parapsilosis [36] = assay: Antifungal activity against Candida parapsilosis ATCC 22019 at 25 ug/disc after 24 hrs by disc diffusion assay; type: functional; conditions: Lodderomyces parapsilosis, ATCC 22019, 24 h; read-out: IZ; summary of the method: as §5

CC[C@@]1([C@@H]2O[C@@H]([C@H]3O[C@@](O)(CO)[C@H](C)C[C@@H]3C)C[C@@H]2C)CC[C@H]([C@]2(C)CC[C@]3(C[C@H](O)[C@@H](C)[C@@H]([C@@H](C)[C@@H](OC)[C@H](C)C(=O)OCCN4CCOCC4)O3)O2)O1
MIC (Staphylococcus aureus [1]): 12.5 µg/mL (≈ 15.9 µM) | zone of inhibition at 400 µg/disc (Staphylococcus aureus [2]): 25 mm | zone of inhibition at 400 µg/disc (Candida albicans [3]): 18 mm | MIC (Candida albicans [4]): 200 µg/mL (≈ 255 µM) | zone of inhibition at 400 µg/disc (Micrococcus luteus [5]): 18 mm | MIC (Candida parapsilosis [6]): 400 µg/mL (≈ 510 µM) | MIC (Staphylococcus aureus [7]): 6.25 µg/mL (≈ 7.97 µM) | MIC (Bacillus cereus [8]): 6.25 µg/mL (≈ 7.97 µM) | Activity (Pseudomonas aeruginosa [9]): inactive | Activity (Pseudomonas aeruginosa [10]): inactive | zone of inhibition at 400 µg/disc (Enterococcus hirae [11]): 13 mm | zone of inhibition at 400 µg/disc (Staphylococcus aureus [12]): 20 mm | zone of inhibition at 400 µg/disc (Candida parapsilosis [13]): 14 mm | Activity (Escherichia coli [14]): inactive | MIC (Bacillus subtilis [15]): 6.25 µg/mL (≈ 7.97 µM) | MIC (Micrococcus luteus [16]): 12.5 µg/mL (≈ 15.9 µM) | zone of inhibition at 400 µg/disc (Staphylococcus aureus [17]): 23 mm | zone of inhibition at 400 µg/disc (Bacillus subtilis [18]): 27 mm | zone of inhibition at 400 µg/disc (Bacillus cereus [19]): 25 mm | zone of inhibition at 400 µg/disc (Staphylococcus aureus [20]): 23 mm | MIC (Staphylococcus aureus [21]): 12.5 µg/mL (≈ 15.9 µM) | Activity (Pseudomonas aeruginosa [22]): inactive | Activity (Proteus vulgaris): inactive | Activity (Escherichia coli [23]): inactive | MIC (Staphylococcus aureus [24]): 6.25 µg/mL (≈ 7.97 µM) | MIC (Candida albicans [25]): 200 µg/mL (≈ 255 µM) | MIC (Enterococcus hirae [26]): 50 µg/mL (≈ 63.8 µM) | MIC [27]: 12.5 µg/mL (≈ 15.9 µM) | zone of inhibition at 400 µg/disc [28]: 24 mm | Activity (Escherichia coli [29]): inactive | MIC (Micrococcus luteus [30]): 25 µg/mL (≈ 31.9 µM) | zone of inhibition at 400 µg/disc (Candida albicans [31]): 17 mm | zone of inhibition at 400 µg/disc (Micrococcus luteus [32]): 22 mm | Activity [33]: inactive

OC(Cn1cncn1)(Cn1cncn1)c1ccc(F)cc1F [FLUCONAZOLE]
zone of inhibition at 25 µg/disc (Candida albicans [34]): 22 mm | MIC (Candida parapsilosis [6]): 2 µg/mL (≈ 6.53 µM) | zone of inhibition at 25 µg/disc (Candida albicans [35]): 32 mm | zone of inhibition at 25 µg/disc (Candida parapsilosis [36]): 22 mm
